Experimental data taken from ChEMBL document CHEMBL4715738, “In Vitro Antibacterial Activity of Curcumin-Polymyxin B Combinations against Multidrug-Resistant Bacteria Associated with Traumatic Wound Infections” (J Nat Prod, 2016).
In brackets after ≈: the same amount, converted by molar mass. Activity calls are given as the source filed them. The calls are words filed in the database; no cut-off is given here.

Key:
[1] = test system: Acinetobacter baumannii; test: Antibacterial activity against Acinetobacter baumannii AB12 harboring OXA-23 assessed as reduction in bacterial growth incubated for 24 hrs; type: functional
[2] = test system: Escherichia coli; test: Antibacterial activity against Escherichia coli NCTC 12241 assessed as reduction in bacterial growth incubated for 24 hrs in presence of curcumin; type: functional
[3] = test system: Streptococcus pyogenes; test: Antibacterial activity against Streptococcus pyogenes SPY3 assessed as reduction in bacterial growth incubated for 24 hrs; type: functional
[4] = test system: Acinetobacter baumannii; test: Antibacterial activity against Acinetobacter baumannii AB14 harboring OXA-23 clone 1 assessed as reduction in bacterial growth incubated for 24 hrs; type: functional
[5] = test system: Staphylococcus aureus; test: Antibacterial activity against Staphylococcus aureus ATCC 25923 assessed as reduction in bacterial growth incubated for 24 hrs; type: functional
[6] = test system: Streptococcus pyogenes; test: Antibacterial activity against Streptococcus pyogenes SPY2 assessed as reduction in bacterial growth incubated for 24 hrs; type: functional
[7] = test system: Pseudomonas aeruginosa; test: Synergistic antibacterial activity against Pseudomonas aeruginosa PA14 assessed as fractional inhibitory concentration index measured after 24 hrs in presence of curcumin by checkerboard assay; type: functional
In short: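 FICI calculated from combination MICs; ≤0.5 taken as synergy and >0.5–4.0 as additive. Where an MIC was not reached, the dilution above the highest concentration tested was used in the calculation. Run in triplicate and reported as means.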

[8] = test system: Escherichia coli; test: Antibacterial activity against Escherichia coli EC204 harboring NDM-1 assessed as reduction in bacterial growth incubated for 24 hrs in presence of curcumin; type: functional
[9] = test system: Staphylococcus aureus; test: Antibacterial activity against vancomycin-intermediate resistant Staphylococcus aureus Mu50 assessed as reduction in bacterial growth incubated for 24 hrs; type: functional
[10] = test system: Enterococcus faecalis; test: Antibacterial activity against Enterococcus faecalis ATCC 29212 assessed as reduction in bacterial growth incubated for 24 hrs; details: ATCC 29212, 24 h
[11] = test system: Staphylococcus aureus; test: Antibacterial activity against methicillin-resistant Staphylococcus aureus NCTC 12493 assessed as reduction in bacterial growth incubated for 24 hrs; type: functional
[12] = test system: Escherichia coli; test: Antibacterial activity against Escherichia coli EC204 harboring NDM-1 assessed as reduction in bacterial growth incubated for 24 hrs; type: functional
[13] = test system: Acinetobacter baumannii; test: Antibacterial activity against Acinetobacter baumannii AB16 harboring OXA-23 clone 2 assessed as reduction in bacterial growth incubated for 24 hrs; type: functional
[14] = test system: Pseudomonas aeruginosa; test: Antibacterial activity against Pseudomonas aeruginosa PA30 harboring VIM-2 assessed as reduction in bacterial growth incubated for 24 hrs; type: functional
[15] = test system: Pseudomonas aeruginosa; test: Antibacterial activity against Pseudomonas aeruginosa PAO1 assessed as reduction in bacterial growth incubated for 24 hrs; type: functional
[16] = test system: Enterococcus faecium; test: Antibacterial activity against vancomycin-resistant Enterococcus faecium OEF65 assessed as reduction in bacterial growth incubated for 24 hrs; type: functional
[17] = test system: Escherichia coli; test: Antibacterial activity against Escherichia coli EC2 harboring CTX-M-15 assessed as reduction in bacterial growth incubated for 24 hrs; type: functional
[18] = test system: Enterococcus faecium; test: Antibacterial activity against vancomycin-resistant Enterococcus faecium OEF42 assessed as reduction in bacterial growth incubated for 24 hrs; type: functional
[19] = test system: Stenotrophomonas maltophilia; test: Antibacterial activity against Stenotrophomonas maltophilia SMS01 assessed as reduction in bacterial growth incubated for 24 hrs; type: functional
[20] = test system: Streptococcus pyogenes; test: Antibacterial activity against Streptococcus pyogenes SPY1 assessed as reduction in bacterial growth incubated for 24 hrs; type: functional
[21] = test system: Staphylococcus aureus; test: Antibacterial activity against methicillin-resistant Staphylococcus aureus NCTC 12493 assessed as reduction in colony formation at MIC measured up to 24 hrs by time kill assay; type: functional, organism-based; details: time hrs <=24
In short: (§1)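 Time-kill in 10 mL Mueller-Hinton 2 broth, 37 °C with continuous agitation, 24 h. Inoculum was a 1/1000 dilution of a 16 h overnight culture, about 10^6 CFU/mL. Single agents at 1× MIC; combination at 1× MIC polymyxin B plus 0.5× MIC curcumin. Samples at 0, 2, 4, 6 and 24 h were serially diluted and plated on IsoSensitest agar for CFU/mL.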

[22] = test system: Staphylococcus aureus; test: Antibacterial activity against methicillin-resistant Staphylococcus aureus NCTC 12493 assessed as reduction in bacterial growth incubated for 24 hrs in presence of curcumin; type: functional
[23] = test system: Acinetobacter baumannii; test: Antibacterial activity against Acinetobacter baumannii NCTC 19606 assessed as reduction in bacterial growth incubated for 24 hrs; type: functional
[24] = test system: Stenotrophomonas maltophilia; test: Antibacterial activity against Stenotrophomonas maltophilia NCTC 10258 assessed as reduction in colony formation at MIC measured after 24 hrs by time kill assay; type: functional, organism-based
In short: (§2)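 Time-kill in Mueller-Hinton 2 broth. Inoculum was a 1/1000 dilution of a 16 h overnight culture, about 10^6 CFU/mL, 10 mL per tube. Arms were each agent alone at ×1 MIC, or the combination at ×1 MIC plus ×0.5 MIC partner. Incubated at 37 °C with continuous agitation for 24 h. Samples taken at 0, 2, 4, 6 and 24 h, serially diluted and plated on IsoSensitest agar for CFU counts.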

[25] = test system: Escherichia coli; test: Antibacterial activity against Escherichia coli NCTC 12241 assessed as reduction in bacterial growth incubated for 24 hrs; type: functional
[26] = test system: Stenotrophomonas maltophilia; test: Antibacterial activity against Stenotrophomonas maltophilia NCTC 10258 assessed as reduction in bacterial growth incubated for 24 hrs; type: functional
[27] = test system: Stenotrophomonas maltophilia; test: Antibacterial activity against Stenotrophomonas maltophilia SMB07 assessed as reduction in bacterial growth incubated for 24 hrs; type: functional
[28] = test system: Pseudomonas aeruginosa; test: Antibacterial activity against Pseudomonas aeruginosa PA14 assessed as reduction in bacterial growth incubated for 24 hrs; type: functional
[29] = test system: Pseudomonas aeruginosa; test: Antibacterial activity against Pseudomonas aeruginosa PAO1 assessed as reduction in bacterial growth incubated for 24 hrs in presence of curcumin; type: functional
[30] = test system: Enterococcus faecium; test: Antibacterial activity against vancomycin-resistant Enterococcus faecium OEF42 assessed as reduction in bacterial growth incubated for 24 hrs in presence of curcumin; type: functional
[31] = test system: Pseudomonas aeruginosa; test: Antibacterial activity against Pseudomonas aeruginosa PA14 assessed as reduction in bacterial growth incubated for 24 hrs in presence of curcumin; type: functional
[32] = test system: Pseudomonas aeruginosa; test: Antibacterial activity against Pseudomonas aeruginosa ATCC 27853 assessed as reduction in bacterial growth incubated for 24 hrs; type: functional
[33] = test system: Staphylococcus aureus; test: Antibacterial activity against vancomycin-intermediate resistant Staphylococcus aureus Mu50 assessed as reduction in bacterial growth incubated for 24 hrs in presence of polymyxin B; type: functional
[34] = test system: Staphylococcus aureus; test: Bactericidal activity against methicillin-resistant Staphylococcus aureus NCTC 12493 assessed as log reduction in colony forming units at 0.5 fold MIC measured after 24 hrs in presence of polymyxin B at MIC by time kill assay; type: functional; in short: as §1
[35] = test system: Enterococcus faecalis; test: Potentiation of polymyxin B-induced antibacterial activity against Enterococcus faecalis ATCC 29212 assessed as fold reduction in polymyxin B MIC measured after 24 hrs in presence of polymyxin B by checkerboard assay
[36] = test system: Enterococcus faecium; test: Potentiation of polymyxin B-induced antibacterial activity against vancomycin-resistant Enterococcus faecium OEF65 assessed as fold reduction in polymyxin B MIC measured after 24 hrs in presence of polymyxin B by checkerboard assay; type: functional
[37] = test system: Acinetobacter baumannii; test: Bactericidal activity against Acinetobacter baumannii NCTC 19606 assessed as log reduction in colony forming units at 0.5 fold MIC measured after 24 hrs in presence of polymyxin B at MIC by time kill assay; type: functional; in short: as §2
[38] = test system: Streptococcus pyogenes; test: Antibacterial activity against Streptococcus pyogenes SPY2 assessed as reduction in bacterial growth incubated for 24 hrs in presence of polymyxin B; type: functional

Row | SMILES | MIC [1] [µM] | MIC [3] [µM] | MIC [4] [µM] | MIC [5] [µM] | MIC [6] [µM] | MIC [9] [µM] | MIC [10] [µM] | MIC [11] [µM] | MIC [12] [µM] | MIC [13] [µM] | MIC [14] [µM] | MIC [15] [µM] | MIC [16] [µM] | MIC [17] [µM] | MIC [18] [µM] | MIC [19] [µM] | MIC [20] [µM] | MIC [23] [µM] | MIC [25] [µM] | MIC [26] [µM] | also measured
1 | CC[C@H](C)CCCCC(=O)N[C@@H](CCN)C(=O)N[C@H](C(=O)N[C@@H](CCN)C(=O)N[C@H]1CCNC(=O)[C@H]([C@@H](C)O)NC(=O)[C@H](CCN)NC(=O)[C@H](CCN)NC(=O)[C@H](CC(C)C)NC(=O)[C@@H](Cc2ccccc2)NC(=O)[C@H](CCN)NC1=O)[C@@H](C)O.O=S(=O)(O)O | 0.19 | 3.1 | 0.096 | 98 | 12.3 | 98 | 98 | 98 | 0.096 | 0.19 | 0.39 | 0.78 | 49 | 0.096 | 98 | 6.1 | 6.1 | 0.19 | 0.048 | 1.5 | MIC [2]: 0.024 µM; fractional inhibitory concentration index (FICI) [7]: 0.023; MIC [8]: 0.024 µM; Activity [21]: inactive; MIC [22]: 0.79 µM; Activity [24]: inactive; MIC [27]: 1.5 µM; MIC [28]: 0.78 µM; MIC [29]: 0.012 µM; MIC [30]: 3.1 µM; MIC [31]: 0.012 µM; MIC [32]: 0.39 µM
2 | COc1cc(/C=C/C(=O)CC(=O)/C=C/c2ccc(O)c(OC)c2)ccc1O [CURCUMIN] | 2780 (≈ 1020 µg/mL) | 174 (≈ 64.1 µg/mL) | 1390 (≈ 512 µg/mL) | 2780 (≈ 1020 µg/mL) | 174 (≈ 64.1 µg/mL) | 2780 (≈ 1020 µg/mL) | 350 (≈ 129 µg/mL) | 2780 (≈ 1020 µg/mL) | 2780 (≈ 1020 µg/mL) | 2780 (≈ 1020 µg/mL) | 2780 (≈ 1020 µg/mL) | 1390 (≈ 512 µg/mL) | 174 (≈ 64.1 µg/mL) | 2780 (≈ 1020 µg/mL) | 350 (≈ 129 µg/mL) | 2780 (≈ 1020 µg/mL) | 350 (≈ 129 µg/mL) | 2780 (≈ 1020 µg/mL) | 2780 (≈ 1020 µg/mL) | 2780 (≈ 1020 µg/mL) | MIC [33]: 43 µM; Activity [34]: >3 log10CFU/ml; fold change (FC) [35]: 3; fold change (FC) [36]: 3; Activity [37]: >3 log10CFU/ml; MIC [38]: 22 µM; MIC [27]: 2780 µM (≈ 1020 µg/mL); MIC [28]: 1390 µM (≈ 512 µg/mL); MIC [32]: 1390 µM (≈ 512 µg/mL)
